# Assay results gathered from unrelated publications.
SMILES,organism,assay,system,conditions,endpoint,result
O=[N+]([O-])c1ccc(S(=O)(=O)Oc2cccc3cccnc23)cc1,Escherichia coli,"microbial growth, broth dilution",ATCC25922,,IC50,215 µg/mL
O=C(Nc1ccc2c(c1)CCC2)Nc1ccc(Cl)c(C(F)(F)F)c1,Staphylococcus aureus,microbial growth,NCTC8325,24 h,MIC,> 100 µM
CC(C)Cc1nn(-c2nc3ccc(Cl)cc3s2)c2c1C(=O)c1ccccc1-2,Staphylococcus aureus,"microbial growth, well diffusion",NCIM5021,125 µg/mL,inhibition zone,10 mm
O=C(O)CN1C(=O)/C(=C/c2ccc(-c3ccc(N(c4ccccc4)c4ccccc4)cc3)cc2)NC1=S,Micrococcus luteus,"microbial killing, broth dilution",ATCC10240,,MBC,31.3 µg/mL
Cc1ccc(C(C)C)cc1OCc1cn(-c2ccc(C(=O)O)cc2)nn1,Escherichia coli,"microbial growth, broth dilution",ATCC25922,,IC50,15.3 µg/mL
O=C1NC(=S)N/C1=C\c1ccc(-c2ccc(N(c3ccccc3)c3ccccc3)cc2)c2ccccc12,Micrococcus luteus,"microbial killing, broth dilution",ATCC10240,,MBC,> 1000 µg/mL
O=C1NC(=O)[C@@H](c2cn3c4c(cccc24)CCC3)[C@@H]1c1c[nH]c2ccccc12,Staphylococcus aureus,microbial growth,NCTC8325,,MIC,> 30 µM
O=C1NC(=S)S/C1=C\c1ccc(-c2ccc(N(c3ccccc3)c3ccccc3)cc2)cc1,Micrococcus luteus,"microbial killing, broth dilution",ATCC10240,,MBC,500 µg/mL
O=C1C=C(OCc2cn(-c3ccc(Cl)cc3)nn2)C(=O)c2ccccc21,Escherichia coli,"microbial growth, broth dilution",ATCC25922,,IC50,306 µg/mL
O=C(O)CN1C(=O)/C(=C/c2ccc(-c3ccc(N(c4ccccc4)c4ccccc4)cc3)cc2)SC1=S,Micrococcus luteus,"microbial killing, broth dilution",ATCC10240,,MBC,31.3 µg/mL
Cc1nn(-c2nc3ccc(Br)cc3s2)c2c1C(=O)c1ccccc1-2,Staphylococcus aureus,"microbial growth, well diffusion",NCIM5021,125 µg/mL,inhibition zone,10 mm
COc1cc2c(N3CCN(C(=O)Nc4ccc(OC(C)C)cc4)CC3)ncnc2cc1OCCCN1CCCCC1,Staphylococcus aureus,microbial growth,NCTC8325,,MIC,> 30 µM
O=C(O)CN1C(=O)/C(=C/c2c3ccccc3c(-c3ccc(N(c4ccccc4)c4ccccc4)cc3)c3ccccc23)SC1=S,Micrococcus luteus,"microbial killing, broth dilution",ATCC10240,,MBC,125 µg/mL
Cc1ccc2nc(-n3nc(C)c4c3-c3ccccc3C4=O)sc2c1,Staphylococcus aureus,"microbial growth, well diffusion",NCIM5021,1000 µg/mL,inhibition zone,12 mm
CCCCS(=O)(=O)Oc1cc(C(C)C)ccc1C,Escherichia coli,"microbial growth, broth dilution",ATCC25922,,IC50,156 µg/mL
O=S(=O)(c1cccc2cnccc12)N1CCCNCC1,Staphylococcus aureus,microbial growth,NCTC8325,,MIC,> 30 µM
O=C1C=C(OCc2cn(-c3ccc([N+](=O)[O-])cc3)nn2)C(=O)c2ccccc21,Escherichia coli,"microbial growth, broth dilution",ATCC25922,,IC50,396 µg/mL
C#CCCCCC(=O)Nc1ccccc1,Staphylococcus aureus,microbial growth,NCTC8325,,MIC,> 100 µM
[H]/N=C(/N)N[C@H]1[C@H](O)[C@@H](O)[C@H](O[C@@H]2O[C@@H](C)[C@](O)(C=O)[C@H]2O[C@@H]2O[C@@H](CO)[C@H](O)[C@@H](O)[C@@H]2NC)[C@@H](N/C(N)=N\[H])[C@@H]1O,Staphylococcus aureus,"microbial growth, well diffusion",NCIM5021,1000 µg/mL,inhibition zone,30 mm
O=C(Nc1ccccc1-c1ccc(F)c(F)c1)c1nccnc1C(F)(F)F,Alternaria solani,microbial growth,,,EC50,0.15 µg/mL
O=C1NC(=S)S/C1=C\c1ccc(-c2ccc(N(c3ccccc3)c3ccccc3)cc2)c2ccccc12,Micrococcus luteus,"microbial killing, broth dilution",ATCC10240,,MBC,> 1000 µg/mL
Cc1ccc(C(C)C)cc1OS(=O)(=O)c1ccccc1,Escherichia coli,"microbial growth, broth dilution",ATCC25922,,IC50,113 µg/mL
O=C1NC(=S)N/C1=C\c1ccc(-c2ccc(N(c3ccccc3)c3ccccc3)cc2)cc1,Staphylococcus aureus,"microbial killing, broth dilution",ATCC43300,,MBC,> 1000 µg/mL
Cc1ccc2nc(-n3nc(CC(C)C)c4c3-c3ccccc3C4=O)sc2c1,Staphylococcus aureus,"microbial growth, well diffusion",NCIM5021,250 µg/mL,inhibition zone,11 mm
Cc1cnc(-c2cnc(NCCNc3ccc(C#N)cn3)nc2-c2ccc(Cl)cc2Cl)[nH]1,Staphylococcus aureus,microbial growth,NCTC8325,,MIC,> 30 µM
CC(C)c1nn(-c2nc3ccc(Br)cc3s2)c2c1C(=O)c1ccccc1-2,Staphylococcus aureus,"microbial growth, well diffusion",NCIM5021,500 µg/mL,inhibition zone,11 mm
CCN1CCN(Cc2ccc(-c3cc4c(N[C@H](C)c5ccccc5)ncnc4[nH]3)cc2)CC1,Staphylococcus aureus,microbial growth,NCTC8325,,MIC,> 30 µM
COc1ccc2nc(-n3nc(CC(C)C)c4c3-c3ccccc3C4=O)sc2c1,Staphylococcus aureus,"microbial growth, well diffusion",NCIM5021,500 µg/mL,inhibition zone,12 mm
N#Cc1c(O)c2c(-c3ccc(-c4ccccc4O)cc3)csc2[nH]c1=O,Staphylococcus aureus,microbial growth,NCTC8325,,MIC,> 30 µM
O=C1NC(=S)N/C1=C\c1c2ccccc2c(-c2ccc(N(c3ccccc3)c3ccccc3)cc2)c2ccccc12,Micrococcus luteus,"microbial killing, broth dilution",ATCC10240,,MBC,> 1000 µg/mL
Cc1nn(-c2nc3ccc(Cl)cc3s2)c2c1C(=O)c1ccccc1-2,Staphylococcus aureus,"microbial growth, well diffusion",NCIM5021,125 µg/mL,inhibition zone,10 mm
